In brackets after ≈: the same amount, converted by molar mass. Activity calls are given as the source filed them. No cut-off for these calls is given here.
What was measured:
Staphylococcus aureus [1] = assay: Antibacterial activity against methicillin resistant Staphylococcus aureus FPR3757 assessed as inhibition of bacterial growth incubated for 24 hrs by CLSI based method; assay type: functional; details: read-out: MIC100
Summary of the method: (§1)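 It was mixed 1:1 with twofold serial compound dilutions and incubated stationary at 37 °C for 24 h. MIC was the lowest concentration giving complete inhibition of observable growth, with an oxacillin control.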

Erythrocyte = assay: Hemolytic activity in sheep erythrocytes at 32 ug/ml incubated for 1 hr; assay type: toxicity, cell-based, Ovis aries; details: dose 32 µg/ml
Summary of the method: (§2)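 4% sheep erythrocytes mixed 1:1 with twofold serial compound dilutions in PBS, incubated stationary 1 h at 37 °C, then centrifuged at 500g for 5 min. Supernatant A540 is measured and percent hemolysis is calculated relative to DMSO vehicle (0%) and Triton X-100 (100%). Triplicate, mean ± SD.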

[2] = Cytotoxicity against sheep erythrocytes assessed as reduction in cell viability; assay type: toxicity, cell-based, Ovis aries, Erythrocyte; summary of the method: as §2
[3] = Therapeutic index, ratio of CC50 for Cytotoxicity against sheep erythrocytes to MIC for antibacterial activity against methicillin resistant Staphylococcus aureus FPR3757; assay type: toxicity
Summary of the method: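 Ratio of erythrocyte CC50 to MRSA FPR3757 MIC. For hemolysis, 4% washed sheep erythrocytes were mixed 1:1 with twofold compound dilutions in PBS and incubated 1 h at 37 °C. Supernatant A540 was read after centrifugation and normalized between DMSO and Triton X-100 (100% lysis). Triplicates. Highest concentration tested: 32 μg/mL.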

Staphylococcus aureus [4] = assay: Antibacterial activity against methicillin-resistant Staphylococcus aureus MW2 assessed as inhibition of bacterial growth incubated for 24 hrs by CLSI based method; assay type: functional
Summary of the method: (§3)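 Broth microdilution per CLSI. Equal volume of twofold serial compound dilutions added. Incubated stationary at 37 °C for 24 h. MIC taken as lowest concentration giving complete inhibition of visible growth. Oxacillin control for Gram-positives, ceftriaxone for Gram-negatives.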

Staphylococcus aureus [5] = assay: Antibacterial activity against methicillin-resistant Staphylococcus aureus COL assessed as inhibition of bacterial growth incubated for 24 hrs by CLSI based method; assay type: functional; summary of the method: as §3
Staphylococcus aureus [6] = assay: Antibacterial activity against methicillin-resistant Staphylococcus aureus N315 assessed as inhibition of bacterial growth incubated for 24 hrs by CLSI based method; assay type: functional; summary of the method: as §3
Staphylococcus aureus [7] = assay: Antibacterial activity against methicillin-resistant Staphylococcus aureus NRS71 assessed as inhibition of bacterial growth incubated for 24 hrs by CLSI based method; assay type: functional; summary of the method: as §3
[8] = system: Staphylococcus epidermidis; assay: Antibacterial activity against Staphylococcus epidermidis NIF104008 assessed as inhibition of bacterial growth incubated for 24 hrs by CLSI based method; assay type: functional; summary of the method: as §3
[9] = system: Staphylococcus epidermidis; assay: Antibacterial activity against Staphylococcus epidermidis NIF104003 assessed as inhibition of bacterial growth incubated for 24 hrs by CLSI based method; assay type: functional; summary of the method: as §3
Enterococcus faecalis [10] = assay: Antibacterial activity against Enterococcus faecalis ATCC700802 assessed as inhibition of bacterial growth incubated for 24 hrs by CLSI based method; assay type: functional; summary of the method: as §3
Enterococcus faecalis [11] = assay: Antibacterial activity against Enterococcus faecalis DHMC #1 assessed as inhibition of bacterial growth incubated for 24 hrs by CLSI based method; assay type: functional; summary of the method: as §3
Enterococcus faecium [12] = assay: Antibacterial activity against Enterococcus faecium ATCC19579 assessed as inhibition of bacterial growth incubated for 24 hrs by CLSI based method; assay type: functional; summary of the method: as §3
Enterococcus faecium [13] = assay: Antibacterial activity against Enterococcus faecium DHMC #1 assessed as inhibition of bacterial growth incubated for 24 hrs by CLSI based method; assay type: functional; summary of the method: as §3
Escherichia coli = assay: Antibacterial activity against Escherichia coli DHMC-1 assessed as inhibition of bacterial growth incubated for 24 hrs by CLSI based method; assay type: functional; summary of the method: as §3
Klebsiella pneumoniae = assay: Antibacterial activity against Klebsiella pneumoniae 7117 assessed as inhibition of bacterial growth incubated for 24 hrs by CLSI based method; assay type: functional; summary of the method: as §3
Enterobacter cloacae = assay: Antibacterial activity against Enterobacter cloacae ND-21 assessed as inhibition of bacterial growth incubated for 24 hrs by CLSI based method; assay type: functional; summary of the method: as §3
Candida albicans = assay: Antifungal activity against Candida albicans SC5314 assessed as inhibition of bacterial growth incubated for 24 hrs by CLSI based method; assay type: functional
Summary of the method: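 Broth microdilution per CLSI. It is mixed 1:1 with twofold serial compound dilutions and incubated stationary at 35 °C for 24 h. MIC is read as the lowest concentration with no observable growth.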

Staphylococcus aureus [14] = assay: Antibacterial activity against community-associated methicillin-resistant Staphylococcus aureus USA300 FPR3757 assessed as inhibition of bacterial growth incubated for 24 hrs by CLSI based method; assay type: functional; summary of the method: as §1
Cell membrane [15] = assay: Induction of cell membrane damage in Staphylococcus aureus USA300 assessed as cross-wall-septum formation with reduced splitting at 1 times MIC measured after 10 mins by TEM analysis; assay type: subcellular
Cell membrane [16] = assay: Induction of cell membrane damage in Staphylococcus aureus USA300 assessed as mesosome-like membrane inclusions at 1 times MIC measured after 1 hrs by TEM analysis
Summary of the method: (§4)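 Fixed in glutaraldehyde/paraformaldehyde in cacodylate pH 7.4, post-fixed with osmium tetroxide, stained with uranyl acetate, resin-embedded, thin-sectioned and imaged by TEM.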

Cell membrane [17] = assay: Induction of cell membrane damage in Staphylococcus aureus USA300 assessed as membrane wrinkling at 1 times MIC measured after 1 hrs by TEM analysis; summary of the method: as §4
Cell membrane [18] = assay: Induction of cell membrane damage in Staphylococcus aureus USA300 assessed as bulging of the septum at 1 times MIC measured after 1 hrs by TEM analysis; summary of the method: as §4
Vero [19] = assay: Cytotoxicity against African green monkey Vero cells assessed as increase in LDH release at 0.47 to 30 uM incubated for 24 hrs; assay type: toxicity, cell-based; details: chlorocebus sabaeus, dose 0.47-30 µM
Summary of the method: (§5)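 Confluent Vero cells (maintained in RPMI 1640 + 10% FBS, 37 °C, 5% CO2) exposed to compound at 0.47–30 μM (twofold dilutions) in serum-free medium for 24 h at 37 °C. LDH in supernatant is measured colorimetrically at 490 nm and expressed as percent of 2% detergent positive control.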

Vero [20] = assay: Cytotoxicity against African green monkey Vero cells assessed as increase in LDH release at 30 uM incubated for 24 hrs relative to control; assay type: toxicity, cell-based; details: chlorocebus sabaeus; summary of the method: as §5
[21] = Protein binding in human plasma at […] incubated for 4 hrs under shaking condition by LC-MS/MS based equilibrium dialysis method; assay type: ADME, cell-free
Summary of the method: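 Rapid equilibrium dialysis (8k MWCO). Compound is spiked into human plasma at 10 μg/mL and dialysed against DPBS pH 7.4 with shaking for 4 h at 37 °C. Matrices are matched, proteins precipitated with methanol containing internal standard, and both chambers quantified by LC-MS/MS against a calibration curve. Percent free and bound are calculated from chamber concentrations.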

Staphylococcus aureus [22] = assay: Antibacterial activity against methicillin resistant Staphylococcus aureus FPR3757 assessed as inhibition of bacterial growth incubated for 24 hrs in presence of 10% FBS by CLSI based method; assay type: functional
Summary of the method: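 CLSI broth microdilution against MRSA FPR3757 (USA300) in Mueller–Hinton broth supplemented with 10% serum (fetal bovine or mouse). Inoculum 10⁶ CFU/mL with twofold serial compound dilutions, stationary incubation at 37 °C for 24 h. MIC read as lowest concentration with complete inhibition of visible growth.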

Staphylococcus aureus [23] = assay: microbe, parasite or virus in culture; details: USA300 FPR3757, 24 h
Staphylococcus simulans [24] = assay: Antibacterial activity against Staphylococcus simulans assessed as inhibition of DNA synthesis at 0.5 to 5 times MIC measured upto 60 mins by [3H]-thymidine incorporation based scintillation counter analysis; assay type: functional, organism-based; details: DDE = dose-dependent effect
Summary of the method: (§6)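 S. simulans was grown in cation-adjusted Mueller–Hinton medium at 37 °C. […] Samples were taken at 0–60 min, precipitated with ice-cold 10% TCA, filtered and counted. Inhibition at 60 min is relative to DMSO control; triplicate.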

Staphylococcus simulans [25] = assay: Antibacterial activity against Staphylococcus simulans assessed as inhibition of RNA synthesis at 0.5 to 5 times MIC measured upto 60 mins by [3H]-uridine incorporation based scintillation counter analysis; assay type: functional, organism-based; details: DDE = dose-dependent effect; summary of the method: as §6
Staphylococcus simulans [26] = assay: Antibacterial activity against Staphylococcus simulans assessed as inhibition of protein synthesis at 0.5 to 5 times MIC measured upto 60 mins by [3H]-L-isoleucine incorporation based scintillation counter analysis; assay type: functional, organism-based; details: DDE = dose-dependent effect; summary of the method: as §6
Staphylococcus simulans [27] = assay: Antibacterial activity against Staphylococcus simulans assessed as inhibition of DNA synthesis at 5 times MIC measured upto 60 mins by [3H]-thymidine incorporation based scintillation counter analysis; assay type: functional; details: 1 h
Summary of the method: (§7)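 Aliquots taken 0–60 min, precipitated with ice-cold 10% TCA, filtered, washed, scintillation counted. Percent inhibition is relative to DMSO control at 60 min; triplicate.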

Staphylococcus simulans [28] = assay: Antibacterial activity against Staphylococcus simulans assessed as inhibition of RNA synthesis at 5 times MIC measured upto 60 mins by [3H]-uridine incorporation based scintillation counter analysis; assay type: functional; details: 1 h; summary of the method: as §7
Staphylococcus simulans [29] = assay: Antibacterial activity against Staphylococcus simulans assessed as inhibition of protein synthesis at 5 times MIC measured upto 60 mins by [3H]-L-isoleucine incorporation based scintillation counter analysis; assay type: functional; details: 1 h; summary of the method: as §7
Staphylococcus simulans [30] = assay: Antibacterial activity against Staphylococcus simulans assessed as inhibition of cell wall synthesis at 5 times MIC measured upto 60 mins by [3H]-glucosamine incorporation based scintillation counter analysis; assay type: functional; details: 1 h; summary of the method: as §7
[31] = Induction of drug resistance in Staphylococcus aureus FPR3757 assessed as increase in MIC incubated for 65 days (reference value: 0.25 ug/ml); assay type: functional; details: FPR3757, 1560 h, time 65 day
[32] = Kinetic aqueous solubility of the compound in DPBS at pH 7.4 at 100 ug/ml measured after 6 hrs by LC-MS/MS analysis; assay type: physicochemical; details: DPBS, pH 7.4, dose 100 µg/ml, read-out: Kinetic_solubility

Row | Compound | MIC (Staphylococcus aureus [1]) | Activity (Erythrocyte) | MIC (Staphylococcus aureus [4]) | MIC (Staphylococcus aureus [5]) | MIC (Staphylococcus aureus [6]) | MIC (Staphylococcus aureus [7]) | MIC [8] | MIC (Enterococcus faecalis [10]) | MIC (Enterococcus faecalis [11]) | MIC (Enterococcus faecium [12]) | MIC (Escherichia coli) | MIC (Klebsiella pneumoniae) | MIC (Enterobacter cloacae) | MIC (Candida albicans) | MIC (Staphylococcus aureus [14]) | Activity (Cell membrane [15]) | Activity (Cell membrane [16]) | Activity (Cell membrane [17]) | Activity (Cell membrane [18]) | Activity (Vero [19]) | other results
1 | O=c1cc(C(F)(F)F)[nH]c2cc(C(F)(F)F)cc(Nc3ccc(Cl)c(Cl)c3)c12 | < 0.0625 µg/mL | Non-Toxic |  |  |  |  |  |  |  |  |  |  |  |  |  |  |  |  |  |  | CC50 [2]: > 32 µg/mL; selectivity ratio [3]: > 500
2 | O=c1cc(C(F)(F)F)[nH]c2cc(C(F)(F)F)cc(N[C@H]3CC[C@H](C(F)(F)F)CC3)c12 | 0.125 µg/mL (≈ 0.28 µM) | Non-Toxic | 0.125 µg/mL (≈ 0.28 µM) | < 0.06 µg/mL | 0.125 µg/mL (≈ 0.28 µM) | 0.0625 µg/mL (≈ 0.14 µM) | 0.125 µg/mL (≈ 0.28 µM) | 2 µg/mL (≈ 4.48 µM) | 0.125 µg/mL (≈ 0.28 µM) | 0.25 µg/mL (≈ 0.56 µM) | > 128 µg/mL | > 128 µg/mL | > 128 µg/mL | > 256 µg/mL | 0.5 µg/mL (≈ 1.12 µM) | Active | Active | Active | Active | Non-Toxic | MIC [9]: 0.125 µg/mL (≈ 0.28 µM); MIC (Enterococcus faecium [13]): 0.25 µg/mL (≈ 0.56 µM); Activity (Vero [20]): 20%; PPB [21]: 99.9%; MIC (Staphylococcus aureus [22]): 4 µg/mL; MBC (Staphylococcus aureus [23]): 4 µg/mL (≈ 8.96 µM)
3 | FC(F)(F)c1ccc(Nc2cc(C(F)(F)F)nc3cc(C(F)(F)F)ccc23)nc1 | 0.25 µg/mL (≈ 0.588 µM) |  | 0.125 µg/mL (≈ 0.294 µM) | 0.25 µg/mL (≈ 0.588 µM) | 0.25 µg/mL (≈ 0.588 µM) | 0.25 µg/mL (≈ 0.588 µM) | 0.125 µg/mL (≈ 0.294 µM) | 16 µg/mL (≈ 37.6 µM) | 1 µg/mL (≈ 2.35 µM) | 1 µg/mL (≈ 2.35 µM) | > 128 µg/mL | > 128 µg/mL | > 128 µg/mL | > 256 µg/mL | 0.25 µg/mL (≈ 0.588 µM) | Active | Active | Active | Active |  | inhibition (Staphylococcus simulans [24]): Dde; inhibition (Staphylococcus simulans [25]): Dde; inhibition (Staphylococcus simulans [26]): Dde; inhibition (INH) (Staphylococcus simulans [27]): 100%; inhibition (INH) (Staphylococcus simulans [28]): 100%; inhibition (INH) (Staphylococcus simulans [29]): 100%; inhibition (INH) (Staphylococcus simulans [30]): 100%; MIC [31]: 0.5 µg/mL; MIC (Staphylococcus aureus [22]): 4 µg/mL; MBC (Staphylococcus aureus [23]): 8 µg/mL (≈ 18.8 µM)
4 | O=c1cc(C(F)(F)F)[nH]c2cc(C(F)(F)F)cc(Nc3ccc(F)cn3)c12 | 0.125 µg/mL (≈ 0.319 µM) |  |  |  |  |  |  |  |  |  |  |  |  |  |  |  |  |  |  | Non-Toxic | Activity (Vero [20]): 20%; PPB [21]: 99.8%; solubility kinetic at 6 h [32]: 1 µg/mL (≈ 2.56 µM)
